Source: PubChem BioAssay (Broad Institute)
This is a sample that favours compounds with a hit; in the whole collection about 3.4% have one here.
ERAP1 inh: inhibitors of human ERAP1 aminopeptidase | recombinant ERAP1, Leu-AMC fluorescence, 60 min | AID 652197 | 340,000 compounds, 0.15% hits | Q9NZ08 | inhibition, % at 10.7 µM;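 active = mean replicate inhibition of at least 30%, or all replicates individually reaching that 30% level; inactive = mean below 30% and not every replicate reaching it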
AF4-AF9 inh: blocks AF4 peptide binding to human AF9 | 350,000 compounds, 0.47% hits | inhibition, % at 10 µM | AlphaScreen, biotin-AF4 peptide binding to FLAG-AF9 | P42568;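 active = every replicate reaching a set inhibition limit, whatever the replicate mean, cut at about 25% in these data; inconclusive = mean inhibition reaches that limit but some replicates miss it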
S100A4 inh HTS: S100A4-myosin IIA interaction inhibition | P26447 | 360,000 compounds, 0.14% hits | inhibition, % at 10.7 µM | AID 652163 | S100A4/TAMRA-MyoIIA peptide fluorescence polarization;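 active = mean inhibition of at least 70% across replicates, with every replicate also reaching that level; inconclusive = mean inhibition reaches 70% but some replicates fall short; inactive = mean inhibition below 70%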
Target sequence (P26447 whole entry, looked up): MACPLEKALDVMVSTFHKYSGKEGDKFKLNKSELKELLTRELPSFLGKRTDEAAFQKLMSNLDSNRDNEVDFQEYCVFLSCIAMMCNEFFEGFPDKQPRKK
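Test system: S100A4 monomer protein; Medium: HEPES pH 7.2 with CaCl2, KCl, NaCl, DTT, Triton; Probe or stimulus: TAMRA-labelled myosin IIA heavy-chain peptide probe, 5 nM; Doses: one dose per compound; Times: polarization read 5 min after assay mix addition, stable 5–60 min; Benchmarks: neutral control DMSO, positive control TFP.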
SIRT5 block: inhibitors of human sirtuin-5 desuccinylase; AID 652115; 330,000 compounds, 1.1% hits; inhibition, % at 15 µM; Purified SirT5, succinyl-peptide AMC, trypsin-coupled fluorescence; in the data active = inhibition above about 15%; inconclusive = no clear call, values can overlap the other calls
rRNA inh HTS: inhibitors of bacterial rRNA selective over humanized ribosomes; E. coli WT GFP vs humanized-ribosome RFP mutants, fluorescence, 24 h; active compounds read low; DMSO median 0, no signal -100; GFP signal change (wild-type ribosome), % (test concentration not listed); 350,000 compounds, 1.6% hits; AID 720706;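 active = significant combined selectivity score with lowered wild-type GFP, culture density cut under 30%, mutant RFP and density less affected; inactive = any of these conditions unmet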
E-selectin induc: induces E-selectin expression in human endothelial cells. P16581. HUVEC E-selectin immunofluorescence imaging; normalized: neutral wells 0, TNF-alpha wells 100. activation, % at 7.58 µM. 260,000 compounds, 0.37% hits. AID 686992;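 active = mean E-selectin-positive cell signal at least 10% of the positive control, reached in at least 60% of replicates, without over 20% cell loss; inconclusive = no rule given, readout overlaps actives, possibly toxicity-flagged; inactive = the rest, including those meeting only one limit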
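material = human umbilical vein endothelial cells (HUVEC), E-selectin induction | quantity = 3,000 cells/well | medium = EGM-2 growth medium on 0.1% gelatin-coated wells | technique = immunofluorescence imaging | read-out basis = % PE-positive cells | control set = TNF-alpha positive control, DMSO neutral control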
AID977621: wild-type E. coli growth inhibition versus H69 humanized strain – H69 mutant RFP, wild-type GFP, cherry-pick, dose response | shares compounds with rRNA inh HTS | fluorescence, 24 h | activity change, negative = inhibition at 50 µM | 1,900 tested, under 10 active | AID 977621;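 active = Wild-type ribosome reporter drop at least double the humanized mutant ribosome reporter drop, growth loss under a set limit; inconclusive = no clear call, values can overlap the other calls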;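 note: wild-type GFP and H69 mutant RFP strains grown together 50/50 in each well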
AID977628: E. coli growth inhibition, wild-type GFP versus h24 humanized RFP strain, dose response, h24 mutant RFP vs wild-type GFP, cherry-pick; shares compounds with rRNA inh HTS; E. coli WT GFP strain growth, fluorescence, 24 h; activity change, negative = inhibition at 50 µM; 1,900 tested, under 10 active;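 active = compound lowering the normal-ribosome reporter at least twice as much as the humanized-ribosome reporter, growth loss under a set limit; inconclusive = no clear call, values can overlap the other calls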;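 note: wild-type GFP and h24 humanized RFP strains co-cultured 1 to 1 per well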
Numbers stand for hits; i = inactive; ? = inconclusive; nt = no result shown.

SMILES	ERAP1 inh	AF4-AF9 inh	S100A4 inh HTS	SIRT5 block	rRNA inh HTS	E-selectin induc	AID977621	AID977628
Cc1nc2ccc(Br)cc2c(=O)n1-c1ccc([N+](=O)[O-])c(C(F)(F)F)c1	i	i	i	nt	-19.3	i	i	i
C=CC1CN2CCC1C[C@@H]2CO (stereo not given in full)	i	i	i	i	nt	nt	nt	nt
C[C@]12CCC3C(CC[C@H]4CC(=O)CC[C@]34C)C1CCC2=O (stereo not given in full)	i	i	i	i	i	i	nt	nt
CCOC(=O)c1c(N)n(CCN2CCCCC2)c2nc3ccccc3nc12	i	nt	i	i	i	nt	nt	nt
C[C@]12CCC(=O)C[C@H]1CC[C@@H]1[C@@H]2CC[C@]2(C)C(=O)CC[C@@H]12	i	i	i	i	-27.0	nt	nt	?
Cc1nc2ccccc2c(=O)n1-c1cc([N+](=O)[O-])cc([N+](=O)[O-])c1	i	i	i	i	i	i	nt	nt
c1ccc(Nc2ccc3ccccc3c2)cc1	i	i	i	i	-24.3	nt	i	i
Nc1c(C(=O)NCCN2CCOCC2)c2nc3ccccc3nc2n1Cc1ccccc1	i	i	i	i	-35.8	i	nt	?
